We go through 15 compounds from the M2OR odorant receptor database.

Where a chain is given by its changes, count along the chain named.

The first test has as its system T1, OR6B2 R122C C179R.
T1 sequence (whole entry): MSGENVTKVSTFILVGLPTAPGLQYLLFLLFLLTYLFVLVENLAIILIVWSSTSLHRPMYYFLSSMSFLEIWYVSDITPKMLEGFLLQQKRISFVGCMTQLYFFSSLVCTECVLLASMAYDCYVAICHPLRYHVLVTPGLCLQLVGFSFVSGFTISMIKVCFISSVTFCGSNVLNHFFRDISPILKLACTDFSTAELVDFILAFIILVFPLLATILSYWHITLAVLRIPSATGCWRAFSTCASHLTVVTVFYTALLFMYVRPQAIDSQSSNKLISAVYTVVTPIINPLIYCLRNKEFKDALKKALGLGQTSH
The following applies: stereoisomer not certain. An outline of the steps:
(§1)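 Values were gathered from published papers (main text and supplementary material), with extra details requested from the original authors when needed, and checked for typos and inconsistencies. Each receptor–molecule pair is called responsive (active) if the original authors judged the measured signal statistically different from baseline, and non-responsive (inactive) otherwise. Assay methods varied by source, often transient mammalian cell-line luciferase assays. Recorded details include cell line, G-protein, co-transfected protein and tags.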
For the compound `CCCCCCC=CCCC=O`, the “odorant receptor agonist call” value was “inactive”.

Consider `Cc1cnc(C)c(C)n1`, for which the “odorant receptor agonist call” value was “inactive”.

Take `CC1=C(O)C(=O)C(C)O1` (stereo not drawn): the “odorant receptor agonist call” value is “inactive”.

With `CCC1OC(C)=C(O)C1=O` (stereo not drawn), the “odorant receptor agonist call” value was “inactive”.

`CC1=NC(C)C(C)S1` (stereo not drawn): the “odorant receptor agonist call” value is “inactive”.

Turning to `CCC1OC(=O)C(O)=C1C` (stereo not drawn), the “odorant receptor agonist call” value was “inactive”.

On to `CCCC(S)CCOC(C)=O` (stereo not drawn), for which the “odorant receptor agonist call” value was “inactive”.

Regarding `CC1=C(O)C(=O)OC1C` (stereo not drawn), the “odorant receptor agonist call” value is “inactive”.

The next test deals with T2, OR6B3 (Homo sapiens) (UniProt Q8NGW1).
T2 sequence (whole entry): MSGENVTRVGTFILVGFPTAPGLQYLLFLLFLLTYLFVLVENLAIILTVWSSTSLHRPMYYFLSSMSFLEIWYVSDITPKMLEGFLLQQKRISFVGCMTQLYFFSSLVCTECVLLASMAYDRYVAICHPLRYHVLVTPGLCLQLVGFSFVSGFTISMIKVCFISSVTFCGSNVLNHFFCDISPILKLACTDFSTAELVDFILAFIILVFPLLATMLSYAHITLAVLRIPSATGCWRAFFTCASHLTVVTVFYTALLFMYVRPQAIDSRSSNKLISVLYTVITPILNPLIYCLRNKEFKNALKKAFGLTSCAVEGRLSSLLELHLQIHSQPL
The note with it: stereoisomer not certain. An outline of the steps:
as §1
Take `CCC(S)C(C)CO` (stereo not drawn): the “odorant receptor agonist call” value is “inactive”.

On to `CC(=O)c1c(C)c([N+](=O)[O-])c(C(C)(C)C)c([N+](=O)[O-])c1C`, for which the “odorant receptor agonist call” value is “inactive”.

With `CC1CCCCCCCCCCCCC(=O)C1` (stereo not drawn), the “odorant receptor agonist call” value is “inactive”.

As to `CCCCCCC=CCCC=O`, the “odorant receptor agonist call” value was “inactive”.

Consider `Cc1cnc(C)c(C)n1`, for which the “odorant receptor agonist call” value was “inactive”.

As to `CC1=C(O)C(=O)C(C)O1` (stereo not drawn), the “odorant receptor agonist call” value is “inactive”.

For the compound `CCC1OC(C)=C(O)C1=O` (stereo not drawn), the “odorant receptor agonist call” value was “inactive”.

Regarding `CC1=NC(C)C(C)S1` (stereo not drawn), the “odorant receptor agonist call” value was “inactive”.

Take `CCCCCC(S)C(C)CO` (stereo not drawn): the “odorant receptor agonist call” value was “inactive”.

On to `CCCCCC(=O)C(C)C(C)=O` (stereo not drawn), for which the “odorant receptor agonist call” value is “inactive”.

Turning to `CCC1OC(=O)C(O)=C1C` (stereo not drawn), the “odorant receptor agonist call” value is “inactive”.

Take `CCCC(S)CCOC(C)=O` (stereo not drawn): the “odorant receptor agonist call” value is “inactive”.

For `CC(CO)CS` (stereo not drawn), the “odorant receptor agonist call” value is “inactive”.

On to `CC1=C(O)C(=O)OC1C` (stereo not drawn), for which the “odorant receptor agonist call” value is “inactive”.

Take `CCCCC(S)C(C)CO` (stereo not drawn): the “odorant receptor agonist call” value was “inactive”.

A further test relates to T3, OR6B3 T48I R131C.
T3 sequence (whole entry): T2 sequence (whole entry) with T48I, R131C
The note with it: stereoisomer not certain. In a few lines:
as §1
`CCCCCCC=CCCC=O`: the “odorant receptor agonist call” value is “inactive”.

Take `Cc1cnc(C)c(C)n1`: the “odorant receptor agonist call” value was “inactive”.

Take `CC1=C(O)C(=O)C(C)O1` (stereo not drawn): the “odorant receptor agonist call” value is “inactive”.

In the case of `CCC1OC(C)=C(O)C1=O` (stereo not drawn), the “odorant receptor agonist call” value was “inactive”.

`CC1=NC(C)C(C)S1` (stereo not drawn): the “odorant receptor agonist call” value was “inactive”.

`CCC1OC(=O)C(O)=C1C` (stereo not drawn): the “odorant receptor agonist call” value is “inactive”.

As for `CCCC(S)CCOC(C)=O` (stereo not drawn), the “odorant receptor agonist call” value was “inactive”.

Turning to `CC1=C(O)C(=O)OC1C` (stereo not drawn), the “odorant receptor agonist call” value is “inactive”.

The next test addresses T4, OR6C1 (Homo sapiens) (UniProt Q96RD1).
T4 sequence (whole entry): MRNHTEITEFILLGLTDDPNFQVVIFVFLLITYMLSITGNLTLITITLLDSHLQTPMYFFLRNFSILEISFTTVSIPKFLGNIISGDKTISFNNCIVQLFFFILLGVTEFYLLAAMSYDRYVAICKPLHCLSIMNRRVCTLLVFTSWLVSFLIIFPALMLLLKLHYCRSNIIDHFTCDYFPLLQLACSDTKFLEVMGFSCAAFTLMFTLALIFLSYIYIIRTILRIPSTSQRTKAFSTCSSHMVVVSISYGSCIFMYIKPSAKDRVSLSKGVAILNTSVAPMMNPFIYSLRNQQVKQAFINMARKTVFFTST
The following applies: stereoisomer not certain. In a few lines: as §1
For the compound `CCC(S)C(C)CO` (stereo not drawn), the “odorant receptor agonist call” value is “inactive”.

For the compound `CC(=O)c1c(C)c([N+](=O)[O-])c(C(C)(C)C)c([N+](=O)[O-])c1C`, the “odorant receptor agonist call” value was “inactive”.

Regarding `CC1CCCCCCCCCCCCC(=O)C1` (stereo not drawn), the “odorant receptor agonist call” value was “inactive”.

Turning to `CCCCCCC=CCCC=O`, the “odorant receptor agonist call” value was “inactive”.

Consider `Cc1cnc(C)c(C)n1`, for which the “odorant receptor agonist call” value was “inactive”.

In the case of `CC1=C(O)C(=O)C(C)O1` (stereo not drawn), the “odorant receptor agonist call” value was “inactive”.

`CCC1OC(C)=C(O)C1=O` (stereo not drawn): the “odorant receptor agonist call” value is “inactive”.

With `CC1=NC(C)C(C)S1` (stereo not drawn), the “odorant receptor agonist call” value was “inactive”.

For the compound `CCCCCC(S)C(C)CO` (stereo not drawn), the “odorant receptor agonist call” value is “inactive”.

Consider `CCCCCC(=O)C(C)C(C)=O` (stereo not drawn), for which the “odorant receptor agonist call” value was “inactive”.

Turning to `CCC1OC(=O)C(O)=C1C` (stereo not drawn), the “odorant receptor agonist call” value was “inactive”.

Consider `CCCC(S)CCOC(C)=O` (stereo not drawn), for which the “odorant receptor agonist call” value was “inactive”.

In the case of `CC(CO)CS` (stereo not drawn), the “odorant receptor agonist call” value is “inactive”.

For `CC1=C(O)C(=O)OC1C` (stereo not drawn), the “odorant receptor agonist call” value is “inactive”.

Consider `CCCCC(S)C(C)CO` (stereo not drawn), for which the “odorant receptor agonist call” value is “inactive”.

The next test has as its system T5, OR6C1 C130Y H165D V246I.
T5 sequence (whole entry): T4 sequence (whole entry) with C130Y, H165D, V246I
The following applies: stereoisomer not certain. An outline of the steps:
as §1
`CCCCCCC=CCCC=O`: the “odorant receptor agonist call” value is “inactive”.

With `Cc1cnc(C)c(C)n1`, the “odorant receptor agonist call” value is “inactive”.

On to `CC1=C(O)C(=O)C(C)O1` (stereo not drawn), for which the “odorant receptor agonist call” value was “inactive”.

For `CCC1OC(C)=C(O)C1=O` (stereo not drawn), the “odorant receptor agonist call” value was “inactive”.

As for `CC1=NC(C)C(C)S1` (stereo not drawn), the “odorant receptor agonist call” value was “inactive”.

Consider `CCC1OC(=O)C(O)=C1C` (stereo not drawn), for which the “odorant receptor agonist call” value is “inactive”.

For the compound `CCCC(S)CCOC(C)=O` (stereo not drawn), the “odorant receptor agonist call” value is “inactive”.
